One block for each compound: values may come before it. The source made the active and inactive calls. No cut-off for these calls is given here.
Legend:
[1] = biological target: T1, Mitogen-activated protein kinase kinase kinase 7 (Homo sapiens) (UniProt O43318); assay: Inhibition of TAK1 in RA patient-derived synovial fibroblasts assessed as inhibition of poly(I:C)-induced cytokine secretion at 3 uM preincubated for 3 hrs followed by poly(I:C) stimulation measured after 18 hrs by sandwich immunoassay
T1 sequence (whole entry): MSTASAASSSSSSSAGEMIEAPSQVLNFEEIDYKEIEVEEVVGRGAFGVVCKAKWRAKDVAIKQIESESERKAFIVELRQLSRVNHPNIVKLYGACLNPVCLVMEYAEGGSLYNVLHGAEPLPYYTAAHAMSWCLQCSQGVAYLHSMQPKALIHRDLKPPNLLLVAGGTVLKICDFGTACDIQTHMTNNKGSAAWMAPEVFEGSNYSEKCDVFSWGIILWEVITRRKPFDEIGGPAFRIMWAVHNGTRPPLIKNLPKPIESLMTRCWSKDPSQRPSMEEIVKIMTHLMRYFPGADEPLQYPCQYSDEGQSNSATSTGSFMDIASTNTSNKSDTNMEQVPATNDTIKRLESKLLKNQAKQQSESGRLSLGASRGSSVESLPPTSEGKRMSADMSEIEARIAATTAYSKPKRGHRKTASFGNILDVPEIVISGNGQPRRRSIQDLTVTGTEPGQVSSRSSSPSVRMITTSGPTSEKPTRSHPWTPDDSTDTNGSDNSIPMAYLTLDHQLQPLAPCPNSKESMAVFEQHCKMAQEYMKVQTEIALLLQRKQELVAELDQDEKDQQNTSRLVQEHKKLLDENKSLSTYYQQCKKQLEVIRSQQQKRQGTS
How it was run: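 Primary RA synovial fibroblasts (donor RA2159) seeded 1000 cells/well and grown ~24 h at 37 °C, 5% CO2. Starved overnight in basal medium, then ~4 h in basal medium with 0.1% BSA. Two adjacent wells pooled per replicate, in biological duplicate. Supernatants diluted 1:3 and run on Luminex 27-plex/21-plex sandwich immunoassays for 48 analytes, with spiked-ligand and mock-supernatant background controls.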

[2] = biological target: T2, Dual specificity mitogen-activated protein kinase kinase 5 (Homo sapiens) (UniProt Q13163); assay: Inhibition of human MEK5 (98 to 448 residues) expressed in mammalian expression system assessed as enzyme activity at 1 uM by KINOMEScan assay relative to control; set-up: scale not given: the % may be the effect or the level left
T2 sequence (whole entry): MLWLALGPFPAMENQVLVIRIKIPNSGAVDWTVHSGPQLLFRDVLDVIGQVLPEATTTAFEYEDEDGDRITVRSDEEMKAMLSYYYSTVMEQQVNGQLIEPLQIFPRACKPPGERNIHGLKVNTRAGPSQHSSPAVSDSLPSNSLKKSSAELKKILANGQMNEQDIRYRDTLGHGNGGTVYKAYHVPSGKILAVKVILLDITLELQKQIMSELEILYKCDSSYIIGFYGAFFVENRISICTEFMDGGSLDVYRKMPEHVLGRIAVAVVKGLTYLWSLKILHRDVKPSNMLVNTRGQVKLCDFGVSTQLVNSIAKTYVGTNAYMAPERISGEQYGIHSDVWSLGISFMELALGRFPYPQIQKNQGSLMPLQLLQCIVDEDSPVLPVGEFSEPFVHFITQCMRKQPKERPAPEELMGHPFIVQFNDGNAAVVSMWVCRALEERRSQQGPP
How it was run: (§1)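 In vitro ATP-site competition binding assay across a panel of 456 kinases, with compound tested at 1 and 10 μM.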

[3] = biological target: Mast/stem cell growth factor receptor Kit (Homo sapiens) (UniProt P10721); assay: Inhibition of human KIT (571 to 952 residues) expressed in bacterial expression system assessed as enzyme activity at 10 uM by KINOMEScan assay relative to control; set-up: scale not given: the % may be the effect or the level left; how it was run: as §1
Sequence of Mast/stem cell growth factor receptor Kit (Homo sapiens) (P10721 whole entry, the tested form may be a part): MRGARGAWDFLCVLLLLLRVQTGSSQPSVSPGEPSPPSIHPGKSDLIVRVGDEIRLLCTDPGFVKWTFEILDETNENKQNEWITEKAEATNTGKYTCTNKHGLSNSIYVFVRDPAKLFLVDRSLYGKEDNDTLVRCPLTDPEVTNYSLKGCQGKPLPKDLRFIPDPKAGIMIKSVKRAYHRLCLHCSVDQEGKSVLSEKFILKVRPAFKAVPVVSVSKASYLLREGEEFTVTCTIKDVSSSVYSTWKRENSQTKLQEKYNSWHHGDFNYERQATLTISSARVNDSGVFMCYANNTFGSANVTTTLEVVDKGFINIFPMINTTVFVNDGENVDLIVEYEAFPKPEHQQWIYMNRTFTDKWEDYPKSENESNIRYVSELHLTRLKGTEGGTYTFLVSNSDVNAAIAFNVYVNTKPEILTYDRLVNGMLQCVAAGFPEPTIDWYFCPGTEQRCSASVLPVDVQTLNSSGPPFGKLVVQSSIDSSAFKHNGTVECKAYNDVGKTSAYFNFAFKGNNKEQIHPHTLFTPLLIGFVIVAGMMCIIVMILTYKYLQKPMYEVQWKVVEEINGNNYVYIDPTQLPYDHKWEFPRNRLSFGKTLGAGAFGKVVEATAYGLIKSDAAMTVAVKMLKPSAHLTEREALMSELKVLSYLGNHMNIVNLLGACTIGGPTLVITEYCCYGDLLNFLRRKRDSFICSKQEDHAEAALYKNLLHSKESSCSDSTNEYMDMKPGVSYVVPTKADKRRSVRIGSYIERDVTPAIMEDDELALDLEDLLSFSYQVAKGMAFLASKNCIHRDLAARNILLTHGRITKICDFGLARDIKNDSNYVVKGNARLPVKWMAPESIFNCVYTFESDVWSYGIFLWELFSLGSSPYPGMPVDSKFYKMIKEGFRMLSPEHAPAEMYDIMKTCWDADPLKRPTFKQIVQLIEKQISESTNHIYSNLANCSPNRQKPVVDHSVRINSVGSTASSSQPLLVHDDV

[4] = biological target: Deoxyuridine 5'-triphosphate nucleotidohydrolase, mitochondrial (Homo sapiens) (UniProt P33316); assay: Binding affinity to DUT in human NCI-H358 cells at 1 uM by mass spectrometry based pull down assay; assay type: cell-based
Sequence of Deoxyuridine 5'-triphosphate nucleotidohydrolase, mitochondrial (Homo sapiens) (P33316 whole entry): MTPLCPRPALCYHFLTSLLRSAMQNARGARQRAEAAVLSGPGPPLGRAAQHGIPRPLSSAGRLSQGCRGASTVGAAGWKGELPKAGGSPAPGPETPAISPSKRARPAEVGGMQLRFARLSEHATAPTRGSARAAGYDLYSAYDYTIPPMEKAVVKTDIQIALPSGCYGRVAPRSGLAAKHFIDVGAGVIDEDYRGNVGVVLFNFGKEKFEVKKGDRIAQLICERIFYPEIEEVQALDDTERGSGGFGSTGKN

[5] = biological target: Cancer-related nucleoside-triphosphatase (Homo sapiens) (UniProt Q9BSD7); assay: Binding affinity to NTPCR in human NCI-H358 cells at 1 uM by mass spectrometry based pull down assay; assay type: cell-based
Sequence of Cancer-related nucleoside-triphosphatase (Homo sapiens) (Q9BSD7 whole entry): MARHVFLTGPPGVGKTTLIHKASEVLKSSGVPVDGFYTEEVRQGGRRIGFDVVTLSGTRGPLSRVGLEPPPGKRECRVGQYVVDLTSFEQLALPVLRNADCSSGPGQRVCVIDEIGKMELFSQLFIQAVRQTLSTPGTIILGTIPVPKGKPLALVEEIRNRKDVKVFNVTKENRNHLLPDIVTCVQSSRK

[6] = biological target: THO complex subunit 4 (Homo sapiens) (UniProt Q86V81); assay: Binding affinity to ALYREF in human NCI-H23 cells at 1 uM by mass spectrometry based pull down assay; assay type: cell-based
[7] = biological target: 80S Ribosome (Homo sapiens) (UniProt P08865+P42677+P62753+P15880+P23396+P61247+P62701+P22090+P46782+P62081+P62241+P46781+P46783+P62280+P25398+P62277+P62263+P62841+P62244+P62249+P08708+P62269+P39019+P60866+P63220+P62266+P62847+P62851+P62854+P62979+P62857+P62273+P62861+P39023+P36578+P46777+Q02878+P18124+P62424+P62917+P32969+P27635+P62906+P62913+P30050+P26373+P40429+P50914+P61313+P18621+Q07020+Q02543+P84098+P46778+P35268+P62829+P62750+P83731+P61254+P61353+P46776+P46779+P47914+P62888+P62899+P62910+P49207+P42766+P18077+Q9Y3U8+P83881+P61927+P61513+P63173+P62891+P62945+P05388+P05386); assay: Binding affinity to RPL23A in human NCI-H23 cells at 1 uM by mass spectrometry based pull down assay; assay type: cell-based
[8] = biological target: Alkyldihydroxyacetonephosphate synthase, peroxisomal (Homo sapiens) (UniProt O00116); assay: Binding affinity to AGPS in human NCI-H23 cells at 1 uM by mass spectrometry based pull down assay; assay type: cell-based
Sequence of Alkyldihydroxyacetonephosphate synthase, peroxisomal (Homo sapiens) (O00116 whole entry): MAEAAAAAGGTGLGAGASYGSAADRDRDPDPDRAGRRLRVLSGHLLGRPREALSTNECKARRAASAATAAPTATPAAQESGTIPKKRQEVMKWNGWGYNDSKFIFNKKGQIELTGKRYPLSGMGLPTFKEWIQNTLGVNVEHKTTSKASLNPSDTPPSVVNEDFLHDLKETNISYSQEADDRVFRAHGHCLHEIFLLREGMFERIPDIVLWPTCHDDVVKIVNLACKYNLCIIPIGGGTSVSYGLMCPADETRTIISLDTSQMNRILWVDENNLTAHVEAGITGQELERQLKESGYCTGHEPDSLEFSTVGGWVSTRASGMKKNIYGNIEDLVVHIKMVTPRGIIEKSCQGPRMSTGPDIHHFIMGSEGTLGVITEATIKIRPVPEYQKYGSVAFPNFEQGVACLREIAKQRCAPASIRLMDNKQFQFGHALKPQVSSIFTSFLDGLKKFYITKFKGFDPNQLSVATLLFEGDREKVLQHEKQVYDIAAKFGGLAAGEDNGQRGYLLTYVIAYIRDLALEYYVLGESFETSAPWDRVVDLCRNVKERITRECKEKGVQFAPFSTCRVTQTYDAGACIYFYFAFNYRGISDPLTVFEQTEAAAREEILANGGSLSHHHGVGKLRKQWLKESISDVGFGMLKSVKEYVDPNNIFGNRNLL
How it was run: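 NCI-H23 or NCI-H358 cells were grown and lysed. Lysates were incubated overnight at 4 °C with 1 μM biotinylated covalent probe or DMSO, then pulled down on streptavidin beads. Proteins were run on polyacrylamide gels and stained with Coomassie. Bands were excised, digested and identified by mass spectrometry.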

[9] = biological target: Proteasome activator complex subunit 1 (Homo sapiens) (UniProt Q06323); assay: Binding affinity to PSME1 in human NCI-H358 cells at 1 uM by mass spectrometry based pull down assay; assay type: cell-based
Sequence of Proteasome activator complex subunit 1 (Homo sapiens) (Q06323 whole entry, one chain of several): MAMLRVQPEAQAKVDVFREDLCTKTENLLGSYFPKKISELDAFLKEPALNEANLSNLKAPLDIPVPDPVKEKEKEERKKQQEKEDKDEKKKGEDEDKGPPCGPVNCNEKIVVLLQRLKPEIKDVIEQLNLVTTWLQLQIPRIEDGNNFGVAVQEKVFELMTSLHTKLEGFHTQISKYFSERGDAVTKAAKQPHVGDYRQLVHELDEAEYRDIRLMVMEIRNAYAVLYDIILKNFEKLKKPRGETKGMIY

[10] = biological target: DNA mismatch repair protein Msh2 (Homo sapiens) (UniProt P43246); assay: Binding affinity to MSH2 in human NCI-H23 cells at 1 uM by mass spectrometry based pull down assay; assay type: cell-based
Sequence of DNA mismatch repair protein Msh2 (Homo sapiens) (P43246 whole entry): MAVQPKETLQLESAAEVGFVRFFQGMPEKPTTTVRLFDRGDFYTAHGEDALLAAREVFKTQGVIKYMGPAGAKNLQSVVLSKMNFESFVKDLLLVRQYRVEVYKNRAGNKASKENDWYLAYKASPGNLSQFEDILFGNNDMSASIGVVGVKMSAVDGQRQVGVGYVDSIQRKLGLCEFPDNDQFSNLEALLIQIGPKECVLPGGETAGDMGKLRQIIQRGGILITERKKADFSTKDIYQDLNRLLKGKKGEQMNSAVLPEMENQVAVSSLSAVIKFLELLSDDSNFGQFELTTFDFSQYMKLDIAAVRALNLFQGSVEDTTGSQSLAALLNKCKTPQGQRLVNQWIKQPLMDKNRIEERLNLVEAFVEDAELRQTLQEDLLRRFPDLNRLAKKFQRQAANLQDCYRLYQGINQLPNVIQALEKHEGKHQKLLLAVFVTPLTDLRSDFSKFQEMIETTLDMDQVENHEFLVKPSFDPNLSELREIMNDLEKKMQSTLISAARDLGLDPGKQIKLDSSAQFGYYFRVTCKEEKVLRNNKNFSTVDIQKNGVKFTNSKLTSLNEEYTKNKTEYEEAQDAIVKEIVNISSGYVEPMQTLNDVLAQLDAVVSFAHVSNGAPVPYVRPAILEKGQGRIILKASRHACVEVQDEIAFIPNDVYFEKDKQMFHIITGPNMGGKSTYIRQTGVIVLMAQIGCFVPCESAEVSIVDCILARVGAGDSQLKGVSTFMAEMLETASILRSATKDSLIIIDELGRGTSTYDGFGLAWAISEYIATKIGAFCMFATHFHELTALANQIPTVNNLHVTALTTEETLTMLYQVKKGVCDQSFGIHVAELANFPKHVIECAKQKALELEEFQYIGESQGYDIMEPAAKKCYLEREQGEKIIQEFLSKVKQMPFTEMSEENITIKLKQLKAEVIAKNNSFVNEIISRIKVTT

[11] = biological target: Serine hydroxymethyltransferase, mitochondrial (Homo sapiens) (UniProt P34897); assay: Binding affinity to SHMT2 in human NCI-H358 cells at 1 uM by mass spectrometry based pull down assay; assay type: cell-based
Sequence of Serine hydroxymethyltransferase, mitochondrial (Homo sapiens) (P34897 whole entry): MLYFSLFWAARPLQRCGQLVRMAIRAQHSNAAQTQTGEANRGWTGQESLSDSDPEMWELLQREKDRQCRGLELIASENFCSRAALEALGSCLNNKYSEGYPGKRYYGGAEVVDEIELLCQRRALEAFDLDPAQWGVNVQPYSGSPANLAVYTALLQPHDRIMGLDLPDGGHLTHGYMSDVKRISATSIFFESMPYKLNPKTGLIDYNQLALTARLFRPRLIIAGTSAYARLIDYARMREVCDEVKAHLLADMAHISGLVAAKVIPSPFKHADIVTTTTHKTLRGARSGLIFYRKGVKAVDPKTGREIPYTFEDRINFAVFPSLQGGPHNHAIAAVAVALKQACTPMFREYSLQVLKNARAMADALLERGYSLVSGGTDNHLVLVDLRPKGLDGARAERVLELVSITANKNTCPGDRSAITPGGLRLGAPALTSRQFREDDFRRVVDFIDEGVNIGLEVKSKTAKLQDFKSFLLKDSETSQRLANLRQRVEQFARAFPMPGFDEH

[12] = biological target: Signal recognition particle subunit SRP54 (Homo sapiens) (UniProt P61011); assay: Binding affinity to SRP54 in human NCI-H358 cells at 1 uM by mass spectrometry based pull down assay; assay type: cell-based
Sequence of Signal recognition particle subunit SRP54 (Homo sapiens) (P61011 whole entry): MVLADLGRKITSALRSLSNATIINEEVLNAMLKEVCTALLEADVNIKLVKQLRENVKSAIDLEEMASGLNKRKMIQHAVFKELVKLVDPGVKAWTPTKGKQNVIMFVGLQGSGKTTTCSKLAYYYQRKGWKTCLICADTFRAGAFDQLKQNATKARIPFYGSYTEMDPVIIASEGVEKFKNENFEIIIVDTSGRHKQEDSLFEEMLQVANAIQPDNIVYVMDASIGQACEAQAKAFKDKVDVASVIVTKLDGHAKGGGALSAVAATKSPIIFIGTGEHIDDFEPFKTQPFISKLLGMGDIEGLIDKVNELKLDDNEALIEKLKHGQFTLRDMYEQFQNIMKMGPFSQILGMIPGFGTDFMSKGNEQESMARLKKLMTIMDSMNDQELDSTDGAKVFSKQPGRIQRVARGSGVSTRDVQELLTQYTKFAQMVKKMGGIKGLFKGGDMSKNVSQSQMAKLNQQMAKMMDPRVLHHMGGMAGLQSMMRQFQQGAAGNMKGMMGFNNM

[13] = biological target: Ribosomal protein S6 kinase alpha-1 (Homo sapiens) (UniProt Q15418); assay: Binding affinity to RPS6KA1 in human NCI-H358 cells at 1 uM by mass spectrometry based pull down assay; assay type: cell-based
Sequence of Ribosomal protein S6 kinase alpha-1 (Homo sapiens) (Q15418 whole entry): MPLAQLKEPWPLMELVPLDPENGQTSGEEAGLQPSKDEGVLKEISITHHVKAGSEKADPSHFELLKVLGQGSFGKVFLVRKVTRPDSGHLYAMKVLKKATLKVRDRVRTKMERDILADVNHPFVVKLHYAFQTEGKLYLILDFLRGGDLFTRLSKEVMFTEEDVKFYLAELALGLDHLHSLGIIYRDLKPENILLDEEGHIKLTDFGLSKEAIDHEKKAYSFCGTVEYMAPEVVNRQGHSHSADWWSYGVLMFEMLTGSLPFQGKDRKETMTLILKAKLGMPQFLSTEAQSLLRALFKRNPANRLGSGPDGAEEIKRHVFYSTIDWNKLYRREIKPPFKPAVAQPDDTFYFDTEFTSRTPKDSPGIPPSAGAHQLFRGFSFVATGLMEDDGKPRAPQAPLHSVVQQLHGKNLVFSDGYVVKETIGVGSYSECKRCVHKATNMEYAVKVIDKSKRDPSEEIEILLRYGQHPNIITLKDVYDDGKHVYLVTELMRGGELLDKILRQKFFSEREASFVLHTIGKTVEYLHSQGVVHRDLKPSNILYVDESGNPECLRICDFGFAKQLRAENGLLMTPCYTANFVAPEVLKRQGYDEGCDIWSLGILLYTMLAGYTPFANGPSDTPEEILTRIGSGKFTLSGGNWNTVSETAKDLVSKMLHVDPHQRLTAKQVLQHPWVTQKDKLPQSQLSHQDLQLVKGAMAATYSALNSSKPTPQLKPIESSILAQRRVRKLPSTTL

SMILES: C=CC(=O)Nc1ccccc1Oc1nc(Nc2cnn(CCOC)c2)ncc1Cl
inhibition [1]: Active

SMILES: COc1cc(O)c2c(c1)/C=C/C[C@H](O)[C@H](O)C(=O)/C=C\C[C@H](C)OC2=O
Activity [2]: 0.2%
Activity [3]: 0.6%

Activity [4]: Active
Activity [5]: Active
Activity [6]: Active
Activity [7]: Active
Activity [8]: Active
Activity [9]: Active
Activity [10]: Active
Activity [11]: Active
Activity [12]: Active
Activity [13]: Active
SMILES: C=CC(=O)Nc1ccccc1Nc1nc(Nc2ccc(N3CCN(CCOCCOCCOCCNC(=O)CCCC[C@@H]4SC[C@@H]5NC(=O)N[C@@H]54)CC3)cc2)ncc1Cl

From ChEMBL document CHEMBL4118021, “Studies of TAK1-centered polypharmacology with novel covalent TAK1 inhibitors” (Bioorg Med Chem, 2017)
